Experimental data taken from publication PMC11914484 (Scientific Reports, 2025).
Blank lines part the entries; values can stand above or below the molecule they belong to. Ends that are not written are not given here.

What was measured:
[1] = test system: plasma proteins; experiment: Plasma protein binding by rapid equilibration dialysis; type: in vitro ADME, mini-pig
In short: (§1)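 Rapid equilibrium dialysis used K2-EDTA plasma from male animals of each species. The test compound (5 µM) was incubated for 2 h at 37 °C, with propranolol (1 µM) as control. Samples were analysed by LC-MS/MS, with response taken as the analyte-to-internal-standard peak area ratio. Unbound fraction = receiver-side response / donor-side response.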

[2] = test system: plasma proteins; experiment: as above; type: in vitro ADME, rat
In short: as §1

[3] = test system: plasma proteins; experiment: as above; type: in vitro ADME, rabbit
In short: as §1

[4] = test system: plasma proteins; experiment: as above; type: in vitro ADME, dog
In short: as §1

[5] = Plasma stability, mini-pig plasma; type: in vitro ADME
In short: (§2)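 K2-EDTA plasma from male animals of each species was incubated with the test compound (1 µM) at 37 °C for 0–4 h, with propantheline bromide (1 µM) as control. Intact compound remaining was measured by LC-MS to give the half-life.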

[6] = Plasma stability, rabbit plasma; type: in vitro ADME
In short: as §2

[7] = test system: male and female New Zealand White rabbits; experiment: 14-Day repeated tolerability/toxicity study, intranasal; type: in vivo, rabbit; conditions: male and female rabbits, 0.1, 1 and 5 mg/kg BW/day, 14 days
In short: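 GLP study run by a contract lab. Male and female New Zealand White rabbits were dosed intranasally with the test compound daily for 14 days at 0.1, 1.0 and 5.0 mg/kg body weight/day, followed by a 14-day recovery period, with toxicokinetics. Read-outs: local reaction, mortality, clinical signs, body weight, food consumption, clinical pathology, ophthalmoscopy, organ weight, haematology, coagulation, clinical chemistry and histopathology of a full tissue list.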

[8] = Safety of AmyP53 in mice; type: in vivo, mouse
In short: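 C57BL/6 mice. Preliminary safety run in 5 young (4-month-old) mice: intranasal test compound, then 10 min later stereotaxic SNpc injection of test compound, then daily intranasal dosing for 7 days. Full study used 7 per group: saline, human α-synuclein protofibrils (50 µM in 0.9% NaCl, pre-incubated 37 °C for 3 days), or protofibrils plus test compound (100 µM). Injections were bilateral into the SNpc, 2.5 µL, under isoflurane. The co-treated group then received daily intranasal dosing for 35 days.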

[9] = test system: female Wistar rats; conditions: initial studies; cited from earlier work
[10] = test system: male and female Wistar rats; experiment: Dose range finding, intranasal route; type: in vivo, rat; conditions: GLP, 0.2, 1 and 5 mg/kg BW every two days during five days
[11] = Plasma stability, rat plasma; type: in vitro ADME
In short: as §2

[12] = test system: male and female Sprague Dawley rats; experiment: 28-Day repeated dose toxicity, intranasal; type: in vivo, rat
[13] = cited from earlier work
[14] = Plasma stability, dog plasma; type: in vitro ADME
In short: as §2

[15] = biological target: dog plasma proteins; experiment: rapid equilibration dialysis
[16] = biological target: rat plasma proteins; experiment: rapid equilibration dialysis
[17] = biological target: mini-pig plasma proteins; experiment: rapid equilibration dialysis
[18] = biological target: rabbit plasma proteins; experiment: rapid equilibration dialysis
[19] = RED, K2-EDTA plasma from male animals, 2 h at 37 °C, AmyP53 5 µM, Propanolol 1 µM, LC-MS/MS
[20] = 5 mice, intranasal, then SNpc injection of AmyP53, then 7 days daily intranasal
[21] = 35-day treatment, SNpc co-injection then daily intranasal, n = 7 per group
[22] = rats, intranasal administration
[23] = K2-EDTA plasma from male animals, 400 µL, 1 µM, 37 °C, 0–4 h, cold acetonitrile quench, LC-MS/MS

Molecule: CC(C)NCC(O)COc1cccc2ccccc12 (stereo not shown) [Propranolol, reference compound]
- bound to plasma protein %, mini-pig plasma [1, 19]: 85.2 ±0.9%
- bound to plasma protein %, rat plasma [2, 19]: 89.8 ±0.1%
- bound to plasma protein %, rabbit plasma [3, 19]: 74.8 ±1.1%
- bound to plasma protein %, dog plasma [4, 19]: 86.5 ±1.0%

Molecule: KEGVLYVGHHTK [AmyP53]
- half-life at 1 µM ([5]; male, pig, K2-EDTA plasma): 6.07 h
- fraction unbound at 2 h, 5 µM ([1]; male, pig, K2-EDTA plasma): 0.186
- half-life at 1 µM ([6]; male, rabbit, K2-EDTA plasma): 10 h
- toxicity / tolerability of repeated intranasal administration in rabbits [7]: no systemic or local toxicity
- fraction unbound at 2 h, 5 µM ([2]; male, rat, K2-EDTA plasma): 0.066
- fraction unbound at 2 h, 5 µM ([3]; male, rabbit, K2-EDTA plasma): 0.183
- body mass, preliminary safety assessment [8, 20]: stable
- overall result of preliminary safety assessment [8, 20]: safe
- effect on body weight of treated mice [8, 21]: did not display any significant effect
- impact on overall behavior [8, 21]: did not induce any negative impact
- maximal tolerated dose, one-week intranasal administration [9]: > 5 mg/kg body weight
- maximal tolerated dose, one-week intravenous administration [9]: > 80 mg/kg
- maximal intranasal dose without any signs of toxicity or dysfunction [10]: The maximal intranasal dose of AmyP53 without any signs of toxicity or dysfunction, is greater or equal to 5 mg/kg BW in both male and female Wistar rats.
- half-life at 1 µM ([11]; male, rat, K2-EDTA plasma): 13.1 h
- intranasal no-observed adverse effect level (NOAEL) ([12]; male and female Sprague Dawley rats, GLP, every day for 28 days followed by 14 days of recovery): 5 mg/kg BW/day
- tolerability of repeated intranasal administration, 28 days ([12]; male and female rats, 0.1, 1.0 and 5.0 mg/kg body weight/day, 28 days and 14 days of recovery): well tolerated
- fraction unbound at 2 h, 5 µM ([4]; male, dog, K2-EDTA plasma): 0.154
- half-life of AmyP53 in the brain ([13]; approximate statement in discussion): about 1 h
- Cmax in brain tissue [13, 22]: 1.766 µg/mL
- T1/2 in brain tissue [13, 22]: 1.02 h
- Tmax in brain tissue [13, 22]: 5 min
- half-life at 1 µM ([14]; male, dog, K2-EDTA plasma): 1.38 h

Next, values leading:

- t1/2 in mini-pig plasma [5, 23]: 2.98 h
- t1/2 in rabbit plasma [6, 23]: 0.283 h
- t1/2 in rat plasma [11, 23]: 3.78 h
- t1/2 in dog plasma [14, 23]: 1.73 h
Molecule: CC(C)[N+](C)(CCOC(=O)C1c2ccccc2Oc2ccccc21)C(C)C [Propantheline, Propantheline bromide, reference compound]

- bound to plasma protein % [15]: 84.6%
- bound to plasma protein % [16]: 93.4%
- bound to plasma protein % [17]: 81.4%
- bound to plasma protein % [18]: 81.7%
Molecule: KEGVLYVGHHTK [AmyP53]
